For one data set, the system named is Pseudomonas aeruginosa. The experiment in a line: Growth inhibition of Pseudomonas aeruginosa PAO1 at 5 to 100 uM measured every 15 mins up to 12 hrs. Format: organism-based. The note with it: in vitro. The method in brief: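 Growth of P. aeruginosa PAO1 was run like the reporter assay. The overnight LB culture was diluted in fresh LB and mixed in equal parts with compound diluted in LB, then growth was monitored in 96-well plates.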

Data set [1] relates to RAW264.7. Put plainly: Anti-inflammatory activity in mouse RAW264.7 cells assessed as inhibition of LPS-induced NO production at 10 uM preincubated for 2 hrs followed by LPS stimulation and measured after 48 hrs by Griess method relative to control. It is filed as functional. The method, boiled down:
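RAW264.7 cells seeded at 5 × 10^4/well and cultured 18 h, then given 10 µM compound plus LPS 100 ng/mL for 48 h at 37 °C. Supernatant mixed 1:1 with Griess reagent (1% sulfanilamide, 0.1% naphthylethylenediamine in 5% phosphoric acid) for 10 min; nitrite read at OD540.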
(Nitrite, measured by Griess reagent, commonly stands in for NO production.)

The target of data set [2] is T1, Peroxisome proliferator-activated receptor gamma (Mus musculus) (UniProt P37238).
T1 sequence (whole entry): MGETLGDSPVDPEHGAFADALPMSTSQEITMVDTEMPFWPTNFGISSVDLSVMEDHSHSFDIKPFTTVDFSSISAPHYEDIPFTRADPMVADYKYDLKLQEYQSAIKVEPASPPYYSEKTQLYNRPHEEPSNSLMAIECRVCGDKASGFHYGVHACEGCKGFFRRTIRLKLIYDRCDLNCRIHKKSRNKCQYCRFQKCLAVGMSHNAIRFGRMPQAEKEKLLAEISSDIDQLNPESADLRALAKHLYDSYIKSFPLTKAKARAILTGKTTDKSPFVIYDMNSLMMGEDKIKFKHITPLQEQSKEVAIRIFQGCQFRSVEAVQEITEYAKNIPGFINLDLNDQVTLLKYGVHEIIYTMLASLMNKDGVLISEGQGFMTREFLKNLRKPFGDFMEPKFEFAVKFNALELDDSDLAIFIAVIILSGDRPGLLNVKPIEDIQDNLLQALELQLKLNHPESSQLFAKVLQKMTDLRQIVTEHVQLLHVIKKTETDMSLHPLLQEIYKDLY
Put plainly: Agonist activity at PPARgamma in mouse RAW264.7 cells assessed as inhibition of LPS-induced ERk1/2 phosphorylation at Thr202/Tyr204 residues at 10 uM preincubated for 1 hr followed by LPS stimulation and measured after 4 hrs in presence of PPARgamma antagonist GW9662 by Western blot analysis. It is filed as cell-based. The method, boiled down: (§1)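 Western blot: RAW264.7 cells (2 × 10^6/well) pretreated 1 h with compound (10 µM), antagonist GW9662 (5 µM) where stated, then LPS 500 ng/mL for 4 h. Lysis on ice with PMSF, BCA-normalised protein on SDS gels, PVDF transfer, milk block, phospho- and total-protein primary antibodies, HRP secondary, ECL detection. Densitometry normalised to internal control; n = 3.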
For orientation: Immunoblotting shows a protein as a band on a membrane.

Data set [3] deals with T1, Peroxisome proliferator-activated receptor gamma (Mus musculus). The experiment in a line: Agonist activity at PPARgamma in mouse RAW264.7 cells assessed as inhibition of LPS-induced IkB-alpha phosphorylation at Ser32/36 residues at 10 uM preincubated for 1 hr followed by LPS stimulation and measured after 4 hrs by Western blot analysis. It is filed as cell-based. The method, boiled down:
as §1

Data set [4] in a line: Cytotoxicity against mouse RAW264.7 cells assessed as cell viability at 10 uM after 48 hrs by MTT assay relative to control. It is filed as cell-based. The conditions noted are these: read-out: Activity. The method in brief: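 MTT viability: RAW264.7 cells (4 × 10^4/well) in DMEM + 10% FBS exposed to compounds diluted in DMEM for 48 h. MTT 0.5 mg/mL added for 4 h in the dark, formazan dissolved in DMSO, read at 570 nm. Viability = treated/medium-only control × 100; three independent experiments.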

Data set [5] deals with RAW264.7. The experiment in a line: Anti-inflammatory activity in mouse RAW264.7 cells assessed as inhibition of LPS-induced TNF-alpha production by measuring TNF-alpha level at 10 uM preincubated for 2 hrs followed by LPS stimulation and measured after 6 hrs by ELISA (reference value: 11922 +/- 628.4 pg/ml). Format: functional. A general note: An ELISA detects its analyte on a solid surface through an enzyme-linked reagent.

Data set [6] deals with RAW264.7. Put plainly: Anti-inflammatory activity in mouse RAW264.7 cells assessed as inhibition of LPS-induced TNF-alpha production by measuring TNF-alpha level at 10 uM preincubated for 2 hrs followed by LPS stimulation and measured after 24 hrs by ELISA (reference value: 24216 +/- 498.7 pg/ml). Format: functional.
The target in data set [7] is T2, Anthranilate--CoA ligase (Pseudomonas aeruginosa (strain ATCC 15692 / DSM 22644 / CIP 104116 /JCM 14847 / LMG 12228 / 1C / PRS 101 / PAO1)) (UniProt Q9I4X3).
T2 sequence (whole entry): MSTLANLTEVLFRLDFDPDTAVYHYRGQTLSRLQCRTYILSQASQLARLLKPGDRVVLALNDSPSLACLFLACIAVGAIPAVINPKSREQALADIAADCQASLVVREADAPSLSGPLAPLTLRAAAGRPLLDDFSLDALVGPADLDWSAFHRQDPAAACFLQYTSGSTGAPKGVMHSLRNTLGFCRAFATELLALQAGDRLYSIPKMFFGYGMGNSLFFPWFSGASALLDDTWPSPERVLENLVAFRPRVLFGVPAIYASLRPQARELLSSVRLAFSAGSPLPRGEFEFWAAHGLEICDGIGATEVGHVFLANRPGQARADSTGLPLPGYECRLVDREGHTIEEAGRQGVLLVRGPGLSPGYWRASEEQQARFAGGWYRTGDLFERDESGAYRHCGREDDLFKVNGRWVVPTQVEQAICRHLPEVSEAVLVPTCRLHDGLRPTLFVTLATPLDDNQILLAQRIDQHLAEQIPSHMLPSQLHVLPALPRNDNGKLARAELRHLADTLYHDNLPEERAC
The experiment in a line: Inhibition of Pseudomonas aeruginosa PAO1 GFP-fused quorum sensing pqsA at 5 to 100 uM measured every 15 mins up to 12 hrs by GFP reporter gene assay. The method in brief: (§2)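 GFP reporter strains of P. aeruginosa PAO1 (lasB-, rhlA- or pqsA-promoter fused to unstable gfp(ASV)) grown overnight in LB at 37 °C, 200 rpm, 18 h, then diluted 1:100. Culture mixed 1:1 with compound diluted in LB from 10 mM DMSO stock (0.1% DMSO final). Fluorescence (ex 485/em 528 nm) read every 15 min at 37 °C for ≥12 h.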

The target in data set [8] is T1, Peroxisome proliferator-activated receptor gamma (Mus musculus). The experiment in a line: Agonist activity at PPARgamma in mouse RAW264.7 cells assessed as inhibition of LPS-induced NF-kB p65 phosphorylation at 10 uM preincubated for 1 hr followed by LPS stimulation and measured after 4 hrs in presence of PPARgamma antagonist GW9662 by Western blot analysis. Format: cell-based. The method, boiled down: as §1

The next data set has as its system Mus musculus. The experiment in a line: Anti-inflammatory activity in LPS-induced sepsis shock mouse model assessed as survival rate at 20 mg/kg, iv pretreated daily for 5 days followed LPS treatment on day 5 at 1 hr post last dose and measured after 7 days relative to control. It is filed as functional. The method in brief: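 Male SPF mice, randomly grouped, dosed i.v. with compound dissolved in DMSO and diluted in physiological saline; vehicle group given a similar volume. LPS was injected on day 5, 1 h after the last administration. Survival was recorded every 12 h for 7 days after LPS, with 11 animals per group per figure legend.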

The target of data set [9] is T2, Anthranilate--CoA ligase (Pseudomonas aeruginosa (strain ATCC 15692 / DSM 22644 / CIP 104116 /JCM 14847 / LMG 12228 / 1C / PRS 101 / PAO1)). Put plainly: Inhibition of Pseudomonas aeruginosa PAO1 GFP-fused quorum sensing pqsA measured every 15 mins up to 12 hrs by GFP reporter gene assay. The method, boiled down: as §2

The source made the active and inactive calls. The calls are words filed in the database; no cut-off is given here.

As to `O=C(C=Cc1ccccc1)Nc1ccc(CC2=CC(=O)O/C2=C/Br)cc1`, in the data set with Pseudomonas aeruginosa, the “growth inhibition (GI)” value was “Non-Toxic”. Also, the inhibition at 10 µM in the data set with RAW264.7 [1] amounted to 70%. Besides, the inhibition entry in data set [2], in data set [7] and in [8] was “inactive” throughout. Moreover, the inhibition result in [3] is “Active”. The viability at 48 h, 10 µM in data set [4] turned out to be 104%. The values for the Activity in the data set on RAW264.7 [5] and in the data set with RAW264.7 [6] were 7750 pg/mL and 19550 pg/mL, respectively.

With `O=C(Cc1ccc(F)cc1)Nc1ccc(CC2=CC(=O)OC2=CBr)cc1`, in the data set on Mus musculus, the survival at 20 mg/kg came to 45.5%. For the same compound, the “growth inhibition (GI)” value with Pseudomonas aeruginosa is reported as “Non-Toxic”. Besides, in the data set on RAW264.7 [1], the inhibition at 10 µM stood at 73.7%. Also, the inhibition result in [2] and in data set [8] was “inactive” throughout. In [9], the inhibition result is “Dose-dependent effect”. The inhibition result in data set [3] is “Active”. For the same compound, the viability at 48 h, 10 µM in [4] is 97%. For the same compound, the Activity was 7524.7 pg/mL in the data set on RAW264.7 [5] and 18322 pg/mL with RAW264.7 [6].

As usually defined, the inhibition is the drop in the measured response relative to a control, in per cent.

Values taken from ChEMBL document CHEMBL4145447, “4-arylamidobenzyl substituted 5-bromomethylene-2(5H)-furanones for chronic bacterial infection” (Eur J Med Chem, 2018).
